The target in assay [1] is T1, Glucocorticoid receptor (Homo sapiens, UniProt P04150).
T1 sequence (P04150 whole entry): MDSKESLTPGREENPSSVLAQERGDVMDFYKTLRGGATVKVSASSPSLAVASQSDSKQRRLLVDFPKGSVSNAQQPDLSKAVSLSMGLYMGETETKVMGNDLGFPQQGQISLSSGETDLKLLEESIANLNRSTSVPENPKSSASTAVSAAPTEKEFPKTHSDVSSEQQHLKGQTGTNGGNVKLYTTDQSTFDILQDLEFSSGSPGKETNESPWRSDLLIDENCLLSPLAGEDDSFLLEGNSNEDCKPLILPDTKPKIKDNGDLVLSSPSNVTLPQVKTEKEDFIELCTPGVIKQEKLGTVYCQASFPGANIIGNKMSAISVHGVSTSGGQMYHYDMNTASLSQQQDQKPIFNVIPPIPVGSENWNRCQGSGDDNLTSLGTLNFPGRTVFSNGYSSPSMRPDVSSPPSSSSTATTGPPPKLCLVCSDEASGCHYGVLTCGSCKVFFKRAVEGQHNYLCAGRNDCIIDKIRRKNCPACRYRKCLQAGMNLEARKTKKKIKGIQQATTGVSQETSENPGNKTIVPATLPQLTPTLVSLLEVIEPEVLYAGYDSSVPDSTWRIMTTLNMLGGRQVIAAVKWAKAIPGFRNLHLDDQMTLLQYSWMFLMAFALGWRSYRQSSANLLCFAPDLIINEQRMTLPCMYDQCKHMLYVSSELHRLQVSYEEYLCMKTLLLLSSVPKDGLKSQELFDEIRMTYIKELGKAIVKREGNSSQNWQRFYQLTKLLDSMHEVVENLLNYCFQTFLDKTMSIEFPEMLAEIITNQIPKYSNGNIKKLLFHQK
The assay is described as follows: Compound was tested for inhibitory activity towards human glucocorticoid receptor.

Another assay relates to Mus musculus. The assay is described as follows: Ability to induce mouse macrophage IL-6 assay in peritoneal exudate cells harvested by […] from C57BI/6 mice. It counts as functional, cell-based. The method, boiled down:
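Thioglycolate-elicited peritoneal exudate cells from C57Bl/6 mice, harvested day 3 in PBS/heparin, washed and resuspended at 5.6×10^5 cells/mL in RPMI 1640 with 10% heat-inactivated FCS. Compound (typically 3 μM final) preincubated 1 h at 37 °C, 5% CO2, then LPS or TNF added, 24 h. Supernatant IL-6 read; duplicate wells, three experiments.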

The target in assay [2] is T1, Glucocorticoid receptor. The assay is described as follows: Ability to induce human IL-6 assay in A549 lung carcinoma cell line. In kind it is functional, cell-based.
The target in assay [3] is T1, Glucocorticoid receptor. The experiment in a line: Glucocorticoid induced transactivation of human tyrosine amino transferase in HepG2 cells. In kind it is functional, cell-based.
The target in assay [4] is T1, Glucocorticoid receptor. The experiment in a line: Ability to induce human glutamine synthetase in skeletal muscle cells. In kind it is cell-based.

As usually defined, the IC50 is the concentration at which inhibition is half-maximal. Higher therefore signals a need for much substance. As a reminder, the EC50 is the concentration at which the effect is half-maximal. Low readings indicate an effect from little substance, high ones a need for much substance. Take `COc1cc([C@H](O)[C@H]2CCCC3=Cc4c(cnn4-c4ccc(F)cc4)C[C@@]32C)ccc1F`: on Glucocorticoid receptor [1], the 50% inhibitory concentration (IC50) was 7.9 nM. In addition, the results for the EC50 in the assay on Mus musculus and at Glucocorticoid receptor [2] were 20.5 nM and 31.3 nM, respectively.
On the same counts, the results for `Cc1ccc(C[C@H](O)[C@H]2CCCC3=Cc4c(cnn4-c4ccc(F)cc4)C[C@@]32C)cc1` are 3.4 nM, 41.5 nM and 11.4 nM.
On the same counts, the results for `Cc1cc([C@H](O)[C@H]2CCCC3=Cc4c(cnn4-c4ccc(F)cc4)C[C@@]32C)ccc1F` are 6.7 nM, 54.3 nM and 10.2 nM.
In turn, `CC(C)(C)[C@H](O)[C@H]1CCCC2=Cc3c(cnn3-c3ccc(F)cc3)C[C@@]21C` returned an IC50 against Glucocorticoid receptor [1] of 77.3 nM. This counts as double-digit nanomolar.
On Glucocorticoid receptor [1], `C[C@H](O)[C@H]1CCCC2=Cc3c(cnn3-c3ccc(F)cc3)C[C@@]21C` had an IC50 of 8.8 nM. Moreover, a half-maximal response on Glucocorticoid receptor [2] (EC50) required 14.3 nM.
The compound `C[C@]12Cc3cnn(-c4ccc(F)cc4)c3C=C1CCC[C@@H]2[C@@H](O)c1ccc(Cl)cc1` registered an IC50 against Glucocorticoid receptor [1] of 9 nM. Also, the half-maximal effective concentration (EC50) with Mus musculus turned out to be 60.1 nM; at Glucocorticoid receptor [2], 1.9 nM.
`C[C@]12Cc3cnn(-c4ccc(F)cc4)c3C=C1CCC[C@@H]2[C@@H](O)Cc1ccccc1` registered an IC50 against Glucocorticoid receptor [1] of 4.2 nM. Further, the EC50 turned out to be 24.7 nM in the assay on Mus musculus and 13.9 nM at Glucocorticoid receptor [2].
In turn, `CC(C)(O)[C@H]1CCCC2=Cc3c(cnn3-c3ccc(F)cc3)C[C@@]21C` gave a half-maximal inhibitory concentration (IC50) against Glucocorticoid receptor [1] of 1.9 nM. For the same compound, the EC50 with Mus musculus came to 15.1 nM; on Glucocorticoid receptor [3] it was 83.5 nM; on Glucocorticoid receptor [4] it was 182 nM; at Glucocorticoid receptor [2] it was 3 nM.
For `C[C@]12Cc3cnn(-c4ccc(F)cc4)c3C=C1CCC[C@@H]2[C@](C)(O)c1ccsc1`, in that order: 0.8 nM, 5.2 nM, 35.6 nM, 14.2 nM and 1 nM.
In turn, `COc1ccc(C[C@H](O)[C@H]2CCCC3=Cc4c(cnn4-c4ccc(F)cc4)C[C@@]32C)cc1` showed a half-inhibitory concentration (IC50) on Glucocorticoid receptor [1] of 6.3 nM. The concentration for a half-maximal effect (EC50) with Mus musculus stood at 66.6 nM.
`C=CC[C@H](O)[C@H]1CCCC2=Cc3c(cnn3-c3ccc(F)cc3)C[C@@]21C` showed an IC50 at Glucocorticoid receptor [1] of 3.9 nM. The 50% effective concentration (EC50) in the assay on Mus musculus came to 36.2 nM; at Glucocorticoid receptor [3], 661 nM; at Glucocorticoid receptor [4], 66 nM; on Glucocorticoid receptor [2], 9.3 nM.
Compound `C[C@]12Cc3cnn(-c4ccc(F)cc4)c3C=C1CCC[C@@H]2[C@@H](O)CCC1CC1` had an IC50 at Glucocorticoid receptor [1] of 1.5 nM. The EC50 in the assay with Mus musculus was found to be 26.3 nM; at Glucocorticoid receptor [3], 332 nM; on Glucocorticoid receptor [4] it was 66 nM; on Glucocorticoid receptor [2], 8.6 nM.
On Glucocorticoid receptor [1], `C[C@]12Cc3cnn(-c4ccc(F)cc4)c3C=C1CCC[C@@H]2[C@@H](O)c1cccc(O)c1` returned an IC50 of 24.9 nM. Also, the concentration for a half-maximal effect (EC50) was found to be 179 nM in the assay with Mus musculus and 54.2 nM at Glucocorticoid receptor [2].
On the same counts, the results for `CC(C)(C)c1ccc(C[C@H](O)[C@H]2CCCC3=Cc4c(cnn4-c4ccc(F)cc4)C[C@@]32C)cc1` are 16.6 nM, 86.5 nM and 24.2 nM.
For `C[C@]12Cc3cnn(-c4ccc(F)cc4)c3C=C1CCC[C@@H]2[C@@H](O)c1ccccc1F`, in that order: 7.2 nM, 57.4 nM and 2.7 nM.
On Glucocorticoid receptor [1], `C[C@]12Cc3cnn(-c4ccc(F)cc4)c3C=C1CCC[C@@H]2[C@@H](O)Cc1ccc(F)cc1` returned a concentration for half-maximal inhibition (IC50) of 2.8 nM. For the same compound, the EC50 in the assay with Mus musculus worked out at 3.7 nM; at Glucocorticoid receptor [3], 1000 nM; on Glucocorticoid receptor [4] it was 53.7 nM; at Glucocorticoid receptor [2], 3.2 nM.
For the compound `C[C@]12C=CC(=O)C=C1CCC1[C@@H]2[C@@H](O)C[C@@]2(C)[C@H]1CC[C@]2(O)C(=O)CO` (single isomer, unassigned) [PREDNISOLONE], a half-maximal effect with Mus musculus (EC50) was put at 5.7 nM.
In the case of `C[C@]12Cc3cnn(-c4ccc(F)cc4)c3C=C1CCC[C@@H]2[C@@H](O)c1ccc(O)cc1`, the concentration for half-maximal inhibition (IC50) against Glucocorticoid receptor [1] was 9.5 nM. Further, the EC50 was 77.2 nM in the assay on Mus musculus and 19.5 nM at Glucocorticoid receptor [2].

Source of the values: ChEMBL document CHEMBL1137074, “Novel N-arylpyrazolo[3,2-c]-based ligands for the glucocorticoid receptor: receptor binding and in vivo activity” (J Med Chem, 2004).
